≈ marks a conversion by molar mass, not a printed value. Calls of active or inactive are those of the source. The rule behind the calls is not given here.
Tests used:
[1] = system: Callosobruchus maculatus; experiment: Insecticidal activity against adult Callosobruchus maculatus assessed reduction mean survival fraction measured 72 hr post dose (reference value: 4.4 +/- 0.31 mean survival fraction); type: functional
[2] = system: Callosobruchus maculatus; experiment: Insecticidal activity against adult Callosobruchus maculatus assessed mean survival fraction ratio at 10 ppm measured 72 hr post dose (reference value: 4.4 +/- 0.31 mean survival fraction); type: functional
[3] = system: Callosobruchus maculatus; experiment: Insecticidal activity against adult Callosobruchus maculatus assessed mean survival fraction ratio at 100 ppm measured 72 hr post dose (reference value: 4.4 +/- 0.31 mean survival fraction); type: functional
[4] = system: Callosobruchus maculatus; experiment: Insecticidal activity against adult Callosobruchus maculatus assessed mean survival fraction ratio at 500 ppm measured 72 hr post dose (reference value: 4.4 +/- 0.31 mean survival fraction); type: functional
[5] = system: Callosobruchus maculatus; experiment: Inhibition of F1 generation emergence in adult Callosobruchus maculatus grown on compound pre-treated cowpea seeds assessed as reduction in adult emergence at 10 to 500 ppm measured over 2 weeks from start of F1 emergence; type: functional, organism-based
In short: (§1)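 Compounds in acetone at 500, 100 and 10 ppm were coated onto cowpea seed by rotary evaporation (5 mL per 25 g) and air-dried 1 h. 5 g of treated seed went in a vial with 5 mated females, 2–3 days old, 5 replicates per treatment. Females were removed at 72 h and eggs counted. F1 emergence was counted from day 25 over two weeks. Means compared by ANOVA with SNK or LSD.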

[6] = system: Callosobruchus maculatus; experiment: Inhibition of oviposition in adult Callosobruchus maculatus grown on compound pre-treated cowpea seeds assessed as reduction in number of eggs at 10 to 500 ppm measured after 72 hr; type: functional, organism-based; in short: as §1

COc1cc2c(cc1OC)[C@@H]1C(=O)c3c(O)cc4c(c3O[C@@H]1CO2)C=CC(C)(C)O4 [TOXICAROL]
LC50 [1]: < 10 µg/mL | Ratio [2]: 2.2 | Ratio [3]: 2.2 | Ratio [4]: 2.2

COc1cc2c(cc1OC)[C@]1(O)C(=O)c3ccc4c(c3O[C@@H]1CO2)C1C(O4)C1(C)C (some centres undefined) [SARCOLOBINE]
LC50 [1]: < 10 µg/mL | Ratio [2]: 2 | Ratio [3]: 1.4 | Ratio [4]: 0.6

COc1cc2c(cc1OC)[C@]1(O)C(=O)c3ccc4c(c3O[C@@H]1CO2)C=CC(C)(C)O4 [TEPHROSIN]
inhibition [5]: Active | inhibition [6]: Active | LC50 [1]: 200 µg/mL (≈ 487 µM) | Ratio [2]: 2.9 | Ratio [3]: 2.3 | Ratio [4]: 1.8

COc1cc2c(c3c1C(=O)C[C@@H](c1ccccc1)O3)C=CC(C)(C)O2 [OBOVATIN 5-METHYL ETHER]
Ratio [2]: 3.8 | Ratio [3]: 4.2 | Ratio [4]: 4.2

COc1cc2c(cc1OC)[C@@H]1C(=O)c3ccc4c(c3O[C@@H]1CO2)C=CC(C)(C)O4 [DEGUELIN]
inhibition [5]: Active | inhibition [6]: Active | LC50 [1]: < 10 µg/mL | Ratio [2]: 2.6 | Ratio [3]: 1.4 | Ratio [4]: 0.9

C=C(C)[C@H]1Cc2c(ccc3c2O[C@@H]2COc4cc(OC)c(OC)cc4[C@@H]2C3=O)O1 [ROTENONE]
inhibition [5]: Active | inhibition [6]: Active | LC50 [1]: < 10 µg/mL | Ratio [2]: 1 | Ratio [3]: 0.7 | Ratio [4]: 0.4

From ChEMBL document CHEMBL3045637, “Highly variable insect control efficacy of Tephrosia vogelii chemotypes” (2012)
